What was measured:
[1] = test system: HL-60; experiment: Cytotoxicity in human HL60 cells assessed as reduction in cell viability incubated for 48 hrs by MTT assay; type: functional, cell-based; conditions: HL-60, 48 h
Outline: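 HepG2 and HL60 (ATCC) grown in DMEM with 10% FBS, 2 mM L-glutamine, penicillin/streptomycin, amphotericin B at 37 °C, 5% CO2. Samples dissolved in DMSO, diluted thousandfold in assay. Cells seeded in serum-free medium, treated with serial concentrations 48 h; MTT 4 h, formazan dissolved in acidified isopropanol, A570. Triplicates averaged; viability relative to untreated/vehicle control.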

[2] = test system: HL-60(TB); experiment: Growth inhibition of human HL-60(TB) cells assessed as cell growth at 10 uM after 48 hrs by sulforhodamine B assay; type: functional; conditions: HL-60, 48 h, read-out: Activity
Outline: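 Screened by the NCI in its 60-cell-line panel covering nine cancer types, including leukemia. Compounds were added at a single concentration, and the cultures were incubated for 48 h. Results are reported as percent growth inhibition.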

[3] = test system: K562; experiment: Growth inhibition of human K562 cells assessed as cell growth at 10 uM after 48 hrs by sulforhodamine B assay; type: functional; conditions: K562, 48 h, read-out: Activity
Outline: (§1)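 NCI 60-cell-line panel screen (nine cancer types). Compounds added at single concentration 10^-5 M, cultures incubated 48 h; growth inhibition percentages reported.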

[4] = test system: MOLT-4; experiment: Growth inhibition of human MOLT4 cells assessed as cell growth at 10 uM after 48 hrs by sulforhodamine B assay; type: functional; conditions: MOLT-4, 48 h, read-out: Activity; outline: as §1
[5] = test system: SR; experiment: Growth inhibition of human SR cells assessed as cell growth at 10 uM after 48 hrs by sulforhodamine B assay; type: functional; conditions: read-out: Activity
Outline: (§2)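 NCI 60-cell-line panel from nine tumour types (leukaemia, lung, colon, CNS, melanoma, ovarian, renal, prostate, breast). Each compound was added at one single concentration, and cultures were incubated for 48 h. Results are reported as percent growth inhibition.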

[6] = test system: A549; experiment: Growth inhibition of human A549/ATCC cells assessed as cell growth at 10 uM after 48 hrs by sulforhodamine B assay; type: functional; conditions: A549, 48 h, read-out: Activity; outline: as §1
[7] = test system: EKVX; experiment: Growth inhibition of human EKVX cells assessed as cell growth at 10 uM after 48 hrs by sulforhodamine B assay; type: functional; conditions: read-out: Activity; outline: as §1
[8] = test system: HOP-62; experiment: Growth inhibition of human HOP62 cells assessed as cell growth at 10 uM after 48 hrs by sulforhodamine B assay; type: functional; conditions: HOP-62, 48 h, read-out: Activity; outline: as §1
[9] = test system: NCI-H322M; experiment: Growth inhibition of human NCI-H322M cells assessed as cell growth at 10 uM after 48 hrs by sulforhodamine B assay; type: functional; conditions: read-out: Activity; outline: as §1
[10] = test system: NCI-H460; experiment: Growth inhibition of human NCI-H460 cells assessed as cell growth at 10 uM after 48 hrs by sulforhodamine B assay; type: functional; conditions: NCI-H460, 48 h, read-out: Activity; outline: as §1
[11] = test system: COLO 205; experiment: Growth inhibition of human COLO205 cells assessed as cell growth at 10 uM after 48 hrs by sulforhodamine B assay; type: functional; conditions: COLO 205, 48 h, read-out: Activity; outline: as §1
[12] = test system: HCC 2998; experiment: Growth inhibition of human HCC2998 cells assessed as cell growth at 10 uM after 48 hrs by sulforhodamine B assay; type: functional; conditions: HCC 2998, 48 h, read-out: Activity; outline: as §1
[13] = test system: HCT-116; experiment: Growth inhibition of human HCT116 cells assessed as cell growth at 10 uM after 48 hrs by sulforhodamine B assay; type: functional; conditions: HCT-116, 48 h, read-out: Activity; outline: as §1
[14] = test system: SF-268; experiment: Growth inhibition of human SF268 cells assessed as cell growth at 10 uM after 48 hrs by sulforhodamine B assay; type: functional; conditions: SF-268, 48 h, read-out: Activity; outline: as §1
[15] = test system: U-251; experiment: Growth inhibition of human U251 cells assessed as cell growth at 10 uM after 48 hrs by sulforhodamine B assay; type: functional; conditions: U-251, 48 h, read-out: Activity; outline: as §2
[16] = test system: SK-MEL-28; experiment: Growth inhibition of human SK-MEL-28 cells assessed as cell growth at 10 uM after 48 hrs by sulforhodamine B assay; type: functional; conditions: SK-MEL-28, 48 h, read-out: Activity; outline: as §1
[17] = test system: SK-MEL-5; experiment: Growth inhibition of human SK-MEL-5 cells assessed as cell growth at 10 uM after 48 hrs by sulforhodamine B assay; type: functional; conditions: SK-MEL-5, 48 h, read-out: Activity; outline: as §1
[18] = test system: UACC-62; experiment: Growth inhibition of human UACC62 cells assessed as cell growth at 10 uM after 48 hrs by sulforhodamine B assay; type: functional; conditions: UACC-62, 48 h, read-out: Activity; outline: as §2
[19] = test system: IGROV-1; experiment: Growth inhibition of human IGROV1 cells assessed as cell growth at 10 uM after 48 hrs by sulforhodamine B assay; type: functional; conditions: IGROV-1, 48 h, read-out: Activity; outline: as §1
[20] = test system: OVCAR-8; experiment: Growth inhibition of human OVCAR8 cells assessed as cell growth at 10 uM after 48 hrs by sulforhodamine B assay; type: functional; conditions: OVCAR-8, 48 h, read-out: Activity; outline: as §1
[21] = test system: ACHN; experiment: Growth inhibition of human ACHN cells assessed as cell growth at 10 uM after 48 hrs by sulforhodamine B assay; type: functional; conditions: read-out: Activity; outline: as §1
[22] = test system: SN12C; experiment: Growth inhibition of human SN12C cells assessed as cell growth at 10 uM after 48 hrs by sulforhodamine B assay; type: functional; conditions: read-out: Activity; outline: as §2
[23] = test system: TK-10; experiment: Growth inhibition of human TK10 cells assessed as cell growth at 10 uM after 48 hrs by sulforhodamine B assay; type: functional; conditions: TK-10, 48 h, read-out: Activity; outline: as §2
[24] = test system: UO-31; experiment: Growth inhibition of human UO31 cells assessed as cell growth at 10 uM after 48 hrs by sulforhodamine B assay; type: functional; conditions: UO-31, 48 h, read-out: Activity; outline: as §2
[25] = test system: MDA-MB-231; experiment: Growth inhibition of human MDA-MB-231 cells assessed as cell growth at 10 uM after 48 hrs by sulforhodamine B assay; type: functional; conditions: MDA-MB-231, 48 h, read-out: Activity; outline: as §1
[26] = test system: Hs-578T; experiment: Growth inhibition of human Hs 578T cells assessed as cell growth at 10 uM after 48 hrs by sulforhodamine B assay; type: functional; conditions: read-out: Activity; outline: as §1
[27] = test system: BT-549; experiment: Growth inhibition of human BT549 cells assessed as cell growth at 10 uM after 48 hrs by sulforhodamine B assay; type: functional; conditions: BT-549, 48 h, read-out: Activity; outline: as §1
[28] = test system: MDA-MB-468; experiment: Growth inhibition of human MDA-MB-468 cells assessed as cell growth at 10 uM after 48 hrs by sulforhodamine B assay; type: functional; conditions: MDA-MB-468, 48 h, read-out: Activity; outline: as §1
[29] = test system: UACC-257; experiment: Growth inhibition of human UACC257 cells assessed as cell growth at 10 uM after 48 hrs by sulforhodamine B assay; type: functional; conditions: UACC-257, 48 h, read-out: Activity; outline: as §2
[30] = test system: CAKI-1; experiment: Growth inhibition of human CAKI-1 cells assessed as cell growth at 10 uM after 48 hrs by sulforhodamine B assay; type: functional; conditions: CAKI-1, 48 h, read-out: Activity; outline: as §1

Row | SMILES | IC50 [1] [µM] | growth at 10 µM [2] [%] | growth at 10 µM [4] [%] | growth at 10 µM [5] [%] | growth at 10 µM [6] [%] | growth at 10 µM [7] [%] | growth at 10 µM [8] [%] | growth at 10 µM [9] [%] | growth at 10 µM [10] [%] | growth at 10 µM [11] [%] | growth at 10 µM [13] [%] | growth at 10 µM [14] [%] | growth at 10 µM [15] [%] | growth at 10 µM [19] [%] | growth at 10 µM [20] [%] | growth at 10 µM [21] [%] | growth at 10 µM [23] [%] | growth at 10 µM [24] [%] | growth at 10 µM [25] [%] | growth at 10 µM [26] [%] | other results
1 | CCOc1ccc(-n2nc(C(=O)NCc3cccc(OC)c3)nc2-c2cc(OC)c(OC)c(OC)c2)cc1 | 98.8 | 91 | 69.9 | 72.5 | 73.2 | 89.1 | 72.4 | 81.6 | 102 | 91.8 | 96 | 91.5 | 94.2 | 80.4 | 94.3 | 97.5 | 87.8 | 44.3 | 76.3 | 93.3 | growth at 10 µM [3]: 88.5%; growth at 10 µM [12]: 102%; growth at 10 µM [16]: 109%; growth at 10 µM [17]: 92.2%; growth at 10 µM [18]: 82.9%; growth at 10 µM [22]: 96.5%; growth at 10 µM [27]: 92.6%; growth at 10 µM [28]: 87.7%
2 | CCOc1ccc(-n2nc(C(=O)Nc3ccc(F)c(F)c3)nc2-c2cc(OC)c(OC)c(OC)c2)cc1 | 17.1 | 89 | 50 | 64 | 62 | 76.5 | 89.1 | 73 | 77.9 | 63.7 | 51.2 | 84.9 | 70.3 | 81.3 | 42.2 | 64.5 | 87.4 | 42.6 | 63.1 | 48.1 | growth at 10 µM [29]: 89.4%; growth at 10 µM [30]: 68.5%; growth at 10 µM [27]: 65.5%; growth at 10 µM [28]: 98.6%
3 | CCOc1ccc(-n2nc(C(=O)Nc3cc(F)cc(F)c3)nc2-c2cc(OC)c(OC)c(OC)c2)cc1 | > 100 | 96.1 | 63.9 | 61.8 | 73.8 | 85.8 | 95 | 85.3 | 94.7 | 89.9 | 95.2 | 88.9 | 82 | 85.1 | 84.6 | 82.7 | 96.9 | 53.5 | 64.3 | 75.5 | growth at 10 µM [29]: 90.4%; growth at 10 µM [30]: 68.8%; growth at 10 µM [27]: 101%; growth at 10 µM [28]: 77%
4 | CCOc1ccc(-n2nc(C(=O)Nc3ccc(OC)c(O)c3)nc2-c2cc(OC)c(OC)c(OC)c2)cc1 | > 100 | 94.3 | 74.9 | 68.5 | 94 | 95.7 | 99.3 | 84.7 | 97.6 | 109 | 96.7 | 94.1 | 93.2 | 95.2 | 78.7 | 91.5 | 107 | 56 | 65.8 | 86.8 | growth at 10 µM [29]: 90.8%; growth at 10 µM [30]: 86.1%; growth at 10 µM [27]: 103%; growth at 10 µM [28]: 101%
5 | CCOc1ccc(-n2nc(C(=O)Nc3cc(OC)c(OC)c(OC)c3)nc2-c2cc(OC)c(OC)c(OC)c2)cc1 | > 100 | 98.2 | 67.5 | 40.7 | 86.9 | 96.1 | 95.7 | 89.2 | 92.1 | 80.3 | 75.8 | 92.1 | 85.1 | 90.8 | 74 | 85.7 | 104 | 52.6 | 50.5 | 65.6 | growth at 10 µM [29]: 93.1%; growth at 10 µM [30]: 77.4%; growth at 10 µM [27]: 91.5%; growth at 10 µM [28]: 82%

Source: ChEMBL document CHEMBL4138126, “Synthesis, antiproliferative, anti-tubulin activity, and docking study of new 1,2,4-triazoles as potential combretastatin analogues” (Eur J Med Chem, 2017)
